Measured values: ChEMBL document CHEMBL2034961, “Kinase inhibitory potencies and in vitro antiproliferative activities of N-10 substituted pyrrolo[2,3-a]carbazole derivatives” (Bioorg Med Chem Lett, 2012)

Key:
[1] = target: T1, Serine/threonine-protein kinase pim-1 (Homo sapiens, UniProt P11309); assay: Inhibition of Pim-1 using RSRHSSYPAGT as substrate assessed as residual activity at 10 uM after 30 mins
Summary of the method: (§1)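 Each Pim isoform (Pim-1, Pim-2, Pim-3) was assayed in duplicate by a previously published method. Compounds were tested at single concentrations of 10 and 1, and results are given as percent residual kinase activity.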
Target sequence in this assay (P11309 whole entry, looked up, canonical isoform): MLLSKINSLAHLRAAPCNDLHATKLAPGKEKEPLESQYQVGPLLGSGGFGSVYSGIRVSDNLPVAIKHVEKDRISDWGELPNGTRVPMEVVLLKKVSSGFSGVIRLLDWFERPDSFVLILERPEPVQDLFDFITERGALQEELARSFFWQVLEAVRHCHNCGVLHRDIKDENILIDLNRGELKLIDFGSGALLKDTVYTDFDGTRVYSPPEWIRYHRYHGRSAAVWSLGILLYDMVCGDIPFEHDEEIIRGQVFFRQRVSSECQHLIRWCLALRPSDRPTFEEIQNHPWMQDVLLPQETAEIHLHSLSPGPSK

[2] = target: T1, Serine/threonine-protein kinase pim-1; assay: Inhibition of Pim-1 using RSRHSSYPAGT as substrate assessed as residual activity at 1 uM after 30 mins; summary of the method: as §1
Target sequence in this assay (P11309 whole entry, looked up, canonical isoform): as above

[3] = target: T1, Serine/threonine-protein kinase pim-1; assay: Inhibition of Pim-1 using RSRHSSYPAGT as substrate after 30 mins
Summary of the method: (§2)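 Kinase assays on each Pim isoform were run in duplicate by a previously published method.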
Target sequence in this assay (P11309 whole entry, canonical isoform): as the sequence (P11309 whole entry, looked up, canonical isoform) above

[4] = target: Serine/threonine-protein kinase pim-2 (Homo sapiens) (UniProt Q9P1W9); assay: Inhibition of Pim-2 using RSRHSSYPAGT as substrate assessed as residual activity at 10 uM after 30 mins; summary of the method: as §1
Serine/threonine-protein kinase pim-2 (Homo sapiens), sequence (Q9P1W9 whole entry, looked up): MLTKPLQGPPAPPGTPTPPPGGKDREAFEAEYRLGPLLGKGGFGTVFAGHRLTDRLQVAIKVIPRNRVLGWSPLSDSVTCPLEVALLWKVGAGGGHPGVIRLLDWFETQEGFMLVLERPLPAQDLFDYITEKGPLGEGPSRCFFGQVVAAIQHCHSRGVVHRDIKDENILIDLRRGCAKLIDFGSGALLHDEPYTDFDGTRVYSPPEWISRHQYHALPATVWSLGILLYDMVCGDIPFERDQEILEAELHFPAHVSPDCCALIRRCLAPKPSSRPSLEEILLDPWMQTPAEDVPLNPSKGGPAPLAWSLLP

[5] = target: Serine/threonine-protein kinase pim-2 (Homo sapiens) (UniProt Q9P1W9); assay: Inhibition of Pim-2 using RSRHSSYPAGT as substrate assessed as residual activity at 1 uM after 30 mins; summary of the method: as §1
[6] = target: T2, Serine/threonine-protein kinase pim-3 (Homo sapiens, UniProt Q86V86); assay: Inhibition of Pim-3 using RSRHSSYPAGT as substrate assessed as residual activity at 10 uM after 30 mins; summary of the method: as §1
[7] = target: T2, Serine/threonine-protein kinase pim-3; assay: Inhibition of Pim-3 using RSRHSSYPAGT as substrate assessed as residual activity at 1 uM after 30 mins; summary of the method: as §1
[8] = target: T2, Serine/threonine-protein kinase pim-3; assay: Inhibition of Pim-3 using RSRHSSYPAGT as substrate after 30 mins; summary of the method: as §2
[9] = Cytotoxicity against human fibroblasts by resazurin reduction test; format: cell-based; conditions: Fibroblast
Summary of the method: (§3)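 Antiproliferative effect read by resazurin reduction. Cells were a human fibroblast primary culture, PA1 (ovarian carcinoma), and PC3 and DU145 (prostatic carcinoma).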

[10] = tested on: PA-1; assay: Cytotoxicity against human PA1 cells by resazurin reduction test; format: functional, cell-based; summary of the method: as §3
[11] = tested on: PC-3; assay: Cytotoxicity against human PC3 cells by resazurin reduction test; format: functional, cell-based; summary of the method: as §3
[12] = tested on: DU-145; assay: Cytotoxicity against human DU145 cells by resazurin reduction test; format: functional, cell-based; summary of the method: as §3

| SMILES | Activity [1] [%] | Activity [2] [%] | IC50 [3] [nM] | Activity [4] [%] | Activity [5] [%] | Activity [6] [%] | Activity [7] [%] | IC50 [8] [nM] | IC50 [9] [nM] | IC50 [10] [nM] | IC50 [11] [nM] | IC50 [12] [nM] |
| --- | --- | --- | --- | --- | --- | --- | --- | --- | --- | --- | --- | --- |
| CN(C)CCCCn1c2ccccc2c2ccc3c(C=O)c[nH]c3c21 | 10 | 24 | 75 | 22 | 74 | 1 | 7 | 80 | 630 | 486 | 650 | 960 |
| CC(C)(C)OC(=O)NCCCCn1c2ccccc2c2ccc3c(C=O)c[nH]c3c21 | 4 | 23 | 470 | 54 | 97 | 3 | 16 | 200 | 17300 | 14900 | 13100 | 12200 |
| N#CCCCCn1c2ccccc2c2ccc3c(C=O)c[nH]c3c21 | 1 | 3 | 46 | 40 | 32 | 2 | 3 | 41 | 14500 | 8000 | 16000 | 20000 |
